For experiment [1], the system named is Mus musculus. Nature of the experiment: Anti-neoplastic effect in estrogen and progesterone receptor positive hormone-dependent postmenopausal human mammary carcinoma bearing mice at 3 mg/kg/day. It counts as functional. A digest of the protocol: (§1)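 Human ER- and PR-positive, hormone-dependent postmenopausal mammary carcinoma, serially transplanted in NMRI nu/nu mice (castrated females or males, about 25 g, 6–7 weeks old, 10–12 per group). Drug given sc in olive oil 6 times/week; controls received vehicle for 4–6 weeks. Two tumor diameters measured weekly. Size is relative to treatment start (=1), averaged after 4 weeks. Compared with controls at α ≤ 0.05.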

For experiment [2], the target named is Estrogen receptor (Bos taurus) (UniProt Q9XSB5+P49884). Nature of the experiment: Binding affinity against Estrogen receptor in calf-uterine cytosol relative to 17-beta-estradiol using [3H]estradiol. The class given is protein assay. The method in brief: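 Calf uterine cytosol was incubated with [3H]estradiol and six concentrations of unlabeled competitor at 4 °C for 16 h. Incubation was stopped with dextran-coated charcoal; after centrifugation, supernatant radioactivity was counted. The concentrations of estradiol and of test compound giving 50% displacement were read from a semilog plot. Relative binding affinity = [E2]/[I] × 100.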

The test system of experiment [3] is Mus musculus. The experiment in a line: Anti-neoplastic effect in estrogen and progesterone receptor positive hormone-dependent postmenopausal human mammary carcinoma bearing mice at 2.5 mg/kg/day. The class given is functional. The method in brief: as §1
The subject of experiment [4] is Rattus norvegicus. The experiment in a line: Percent partial remission in DMBA-induced hormone-dependent mammary carcinoma bearing rats at 1.71 mg/kg/day. The class given is functional. A digest of the protocol:
(§2)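 Female Sprague-Dawley rats received one 20 mg DMBA dose by gastric intubation at age 50 days. About 4 weeks later, rats with at least one tumor over 140 mm² were grouped in tens. Drug given sc in olive oil 6 times/week. Read-outs were tumors classed as complete remission, partial remission, no change or progression, plus % change in tumor area and in body weight.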

Experiment [5] has as its system Rattus norvegicus. Nature of the experiment: Percent change in tumor area in DMBA-induced hormone-dependent mammary carcinoma bearing rats at 6.83 mg/kg/day. It counts as functional. The method in brief: as §2
The test system of experiment [6] is Rattus norvegicus. The experiment in a line: Percent change in body weight in DMBA-induced hormone-dependent mammary carcinoma bearing rats at 0.85 mg/kg/day. It counts as functional. A digest of the protocol:
as §2

Experiment [7] relates to Rattus norvegicus. Nature of the experiment: Percent partial remission in DMBA-induced hormone-dependent mammary carcinoma bearing rats at 0.85 mg/kg/day. The class given is functional. The method in brief: as §2
The subject of experiment [8] is Rattus norvegicus. Nature of the experiment: Percent partial remission in DMBA-induced hormone-dependent mammary carcinoma bearing rats at 6.83 mg/kg/day. It counts as functional. A digest of the protocol: as §2
For experiment [9], the system named is Rattus norvegicus. The experiment in a line: Percent complete remission in DMBA-induced hormone-dependent mammary carcinoma bearing rats at 6.83 mg/kg/day. It counts as functional. A digest of the protocol: as §2
Experiment [10] deals with Rattus norvegicus. The experiment in a line: Percent complete remission in DMBA-induced hormone-dependent mammary carcinoma bearing rats at 1.71 mg/kg/day. The class given is functional. A digest of the protocol: as §2
Experiment [11] deals with Rattus norvegicus. Nature of the experiment: Percent tumor progression in DMBA-induced hormone-dependent mammary carcinoma bearing rats at 6.83 mg/kg/day. The class given is functional. A digest of the protocol:
as §2

Experiment [12] has as its system Rattus norvegicus. Nature of the experiment: Percent unchanged tumor size in DMBA-induced hormone-dependent mammary carcinoma bearing rats at 6.83 mg/kg/day. The class given is functional. A digest of the protocol:
as §2

In experiment [13] the test system is Mus musculus. Nature of the experiment: Anti-neoplastic effect in estrogen and progesterone receptor positive hormone-dependent postmenopausal human mammary carcinoma bearing mice at 3.4 mg/kg/day. The class given is functional. The method in brief: as §1
Experiment [14] deals with Rattus norvegicus. The experiment in a line: Percent change in body weight in DMBA-induced hormone-dependent mammary carcinoma bearing rats at 6.83 mg/kg/day. The class given is functional. The method in brief: as §2
Experiment [15] deals with Rattus norvegicus. The experiment in a line: Percent change in tumor area in DMBA-induced hormone-dependent mammary carcinoma bearing rats at 0.85 mg/kg/day. It counts as functional. The method in brief: as §2
In experiment [16] the test system is Rattus norvegicus. The experiment in a line: Percent change in tumor area in DMBA-induced hormone-dependent mammary carcinoma bearing rats at 1.71 mg/kg/day. It counts as functional. A digest of the protocol: as §2
The subject of experiment [17] is Rattus norvegicus. Nature of the experiment: Percent unchanged tumor size in DMBA-induced hormone-dependent mammary carcinoma bearing rats at 1.71 mg/kg/day. The class given is functional. A digest of the protocol: as §2
Experiment [18] relates to Rattus norvegicus. Nature of the experiment: Percent tumor progression in DMBA-induced hormone-dependent mammary carcinoma bearing rats at 1.71 mg/kg/day. It counts as functional. The method in brief:
as §2

Experiment [19] relates to Rattus norvegicus. Nature of the experiment: Percent tumor progression in DMBA-induced hormone-dependent mammary carcinoma bearing rats at 0.85 mg/kg/day. It counts as functional. A digest of the protocol: as §2
For experiment [20], the system named is Rattus norvegicus. The experiment in a line: Percent complete remission in DMBA-induced hormone-dependent mammary carcinoma bearing rats at 0.85 mg/kg/day. The class given is functional. A digest of the protocol:
as §2

The test system of experiment [21] is Rattus norvegicus. The experiment in a line: Percent unchanged tumor size in DMBA-induced hormone-dependent mammary carcinoma bearing rats at 0.85 mg/kg/day. The class given is functional. A digest of the protocol:
as §2

Experiment [22] relates to Rattus norvegicus. Nature of the experiment: Percent change in body weight in DMBA-induced hormone-dependent mammary carcinoma bearing rats at 1.71 mg/kg/day. The class given is functional. The method in brief: as §2
Experiment [23] relates to Mus musculus. Nature of the experiment: Anti-neoplastic effect in estrogen and progesterone receptor positive hormone-dependent postmenopausal human mammary carcinoma bearing mice at 2.2 mg/kg/day. The class given is functional. The method in brief: as §1

As to `CC/C(=C(\c1ccccc1)c1cccc(OC(C)=O)c1)c1cccc(OC(C)=O)c1`, the Tumor size in experiment [1] is 2.36. This molecule had an RBA in experiment [2] of 0.2%.

As to `CC/C(=C(/c1ccccc1)c1cccc(OC(C)=O)c1)c1ccccc1`, the Tumor size in experiment [3] is on record as 2.12. Further, the RBA in experiment [2] came to 0.7%.

Consider `CC/C(=C(\c1ccccc1)c1ccc(OC(C)=O)cc1)c1ccccc1`, for which the Tumor size in [3] came out at 1.3. Moreover, in experiment [2], the RBA was 2%.

On to `CC/C(=C(/c1ccccc1)c1ccc(OC(C)=O)cc1)c1ccc(OC(C)=O)cc1`, for which the Tumor size in [1] amounted to 0.83. Further, the RBA in [2] was determined as 5.9%.

Regarding `CC/C(=C(\c1ccccc1)c1cccc(OC(C)=O)c1)c1ccccc1`, the Tumor size in experiment [3] worked out at 2.41. Further, the RBA in [2] turned out to be 0.3%.

`CC/C(=C(/c1ccccc1)c1cccc(OC(C)=O)c1)c1cccc(OC(C)=O)c1` showed a Tumor size in experiment [1] of 1.35. This molecule also yielded an RBA in experiment [2] of 1.1%.

As for `CCC(=C(c1cccc(OC(C)=O)c1)c1cccc(OC(C)=O)c1)c1cccc(OC(C)=O)c1`, the Tumors in experiment [4] turned out to be 16%; in experiment [7], 14%; in experiment [8], 30%; in experiment [11], 35%; in experiment [12], 30%; in experiment [17] it was 37%. In addition, the Tumors in experiment [18] is given as 44%; in [19], 40%; in experiment [20] it was 2%; in [21] it was 44%. The Change in [5] stood at 54%; in [6], 5.2%; in experiment [9], 5%; in experiment [10] it was 3%; in [14], 3.6%; in [15], 102%. Besides, the figures for the Change in experiment [16] and in experiment [22] were 78% and 3.2%, respectively. Also, the Tumor size in experiment [13] is 2.12. Moreover, the RBA in experiment [2] came out at 1.5%.

Consider `CC/C(=C(\c1ccc(OC(C)=O)cc1)c1cccc(OC(C)=O)c1)c1cccc(OC(C)=O)c1`, for which the Tumor size in experiment [13] is 1.69. The molecule further came in with an RBA in experiment [2] of 2.7%.

`CCC(=C(c1ccc(OC(C)=O)cc1)c1ccc(OC(C)=O)cc1)c1ccc(OC(C)=O)cc1` yielded a Tumor size in experiment [13] of 1.52. Also, the RBA in [2] was determined as 4.2%.

In turn, `CCC(=C(c1ccccc1)c1ccccc1)c1ccc(OC(C)=O)cc1` came in with a Tumor size in experiment [3] of 1.12. In experiment [2], the RBA was determined as 3.8%.

As to `CCC(=C(c1ccccc1)c1ccccc1)c1ccccc1`, the Tumor size in experiment [23] was 1.61. The same molecule showed an RBA in experiment [2] of 0.8%.

`CCC(=C(c1ccccc1)c1ccccc1)c1cccc(OC(C)=O)c1` displayed a Tumor size in [3] of 1.04. Moreover, in [2], the RBA is 1.5%.

`CCC(=C(c1cccc(OC(C)=O)c1)c1cccc(OC(C)=O)c1)c1ccccc1` showed a Tumor size in experiment [1] of 2.4. In experiment [2], this molecule came in with an RBA of 1.2%.

As to `CC/C(=C(/c1ccccc1)c1ccc(OC(C)=O)cc1)c1ccccc1`, in [3], the Tumor size stood at 1.24. The same molecule yielded an RBA in experiment [2] of 5.7%.

`CC/C(=C(/c1ccc(OC(C)=O)cc1)c1cccc(OC(C)=O)c1)c1cccc(OC(C)=O)c1` had a Tumor size in [13] of 2.44. The same molecule registered an RBA in [2] of 1.8%.

The molecule `CCC(=C(c1ccc(OC(C)=O)cc1)c1ccc(OC(C)=O)cc1)c1ccccc1` showed a Tumor size in experiment [1] of 0.81. Besides, the RBA in experiment [2] was determined as 6.8%.

On to `CC/C(=C(\c1ccc(OC(C)=O)cc1)c1cccc(OC(C)=O)c1)c1ccc(OC(C)=O)cc1`, for which the Tumor size in experiment [13] is 2.04. The molecule further showed an RBA in [2] of 3%.

`CC/C(=C(\c1ccccc1)c1ccc(OC(C)=O)cc1)c1ccc(OC(C)=O)cc1` gave a Tumor size in experiment [1] of 1.39. Moreover, the RBA in [2] amounted to 1%.

Source of the values: ChEMBL document CHEMBL1122131, “1,1,2-triphenylbut-1-enes: relationship between structure, estradiol receptor affinity, and mammary tumor inhibiting properties” (1982).
